Screening results (PubChem)
An excerpt weighted towards active compounds, which were near 9.2% of everything screened.
Autophagy mod = autophagy modulators in MEF cells, primary screen, imaging, high-content, MEF GFP-LC3; MEF GFP-LC3 puncta imaging; test concentration mostly 10 µM; 0.98% of 190,000 active; calls only at 10 µM (by protocol);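 active = percentage of spot-positive cells more than 3 SD above its plate mean, without a fluorescence outlier flag or 80% toxicity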
Lmaj promast = Leishmania major promastigote growth inhibition, primary screen; 9% of 200,000 active; inhibition, % at 10 µM; Leishmania major promastigotes, resazurin fluorescence viability; in the data active = inhibition above about 50%;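 also: promastigotes grown with compound for 44 hours at 28 °C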
HCT116 PTEN-null = growth suppression of PTEN-null HCT116, primary screen, cell-based, CellTiter-Glo; 1.2% of 140,000 active; viability, % at 10 µM; HCT116 PTEN-null viability, 60 h; hits give low values;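 active = viability at or below a set limit, 4 SD under the median of all tested compounds, cut at about 3.7% in these data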;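 also: PTEN knockout HCT116 line with beta catenin targeted HCT116 as companion control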
HCT116 bCat-KO = primary screen for growth suppressors in beta-catenin knockout HCT116 cells (colon tumor, human); AID 818, 2007; HCT116 beta-catenin knockout viability, CellTiter-Glo, 60 h; hits give low values; viability, % at 10 µM; 1.5% of 140,000 active;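 active = viability at or under a set limit, the compound median less 4 SD, cut at about 6% in these data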
Dynein transport = inhibitors of GR-EGFP nuclear translocation, primary screen, dynein cargo transport inhibitor project, imaging, high-content, 3617.4 mouse cells | test concentration mostly 20 µM; stimulated with dexamethasone, 1 µM; hits give low values | z-score, hits read low | 0.47% of 220,000 active;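 active = plate z-score of nuclear minus cytoplasmic receptor signal below a set negative limit, without overly bright fluorescence or cell loss, cut at about -3.5 in these data, passing the limit was not always enough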;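 also: z-score of nuclear minus cytoplasmic ring GR-EGFP intensity difference per well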
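Also added – dexamethasone, 1.0 µM final · Buffer or medium – tet-free, stripped-serum medium · Schedule – induction 48 h, compound 1 h, agonist 30 min · Detection – formaldehyde fixation, Hoechst nuclear stain, 10x automated fluorescence imaging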
Hits are given with their value; i = inactive; nt = no result shown; + = active, no number.

SMILES	Autophagy mod	Lmaj promast	HCT116 PTEN-null	HCT116 bCat-KO	Dynein transport
CCCCn1c(N)c(N(CC)C(=O)CCc2ccccc2)c(=O)[nH]c1=O	i	i	i	i	i
O=C(Nc1ccc(Br)cc1F)c1ccc2c(c1)N(Cc1ccccc1)C(=O)CS2=O (stereo not given)	nt	99.6	i	i	i
COCCNC(=S)NNc1ccccc1[N+](=O)[O-]	i	i	nt	nt	i
Cc1cnn2c(C3CC3)ccnc12	i	i	nt	nt	i
COc1ccc(C)cc1NC(=O)CN1CCN(C/C=C/c2ccccc2)CC1	i	86	i	i	i
Cc1ccc(-c2nc3cccnc3o2)cc1NC(=O)COc1ccc(C(C)(C)C)cc1	i	i	i	i	i
Cc1ccc(N(CC(=O)NCc2ccc3c(c2)OCO3)S(=O)(=O)c2c(C)noc2C)cc1	i	58.6	i	i	i
Cc1ccc(S(=O)(=O)NC(C)(C)CN2CCc3ccccc3C2)cc1	nt	nt	nt	nt	i
CCOC(=O)C1(CCOc2ccccc2)CCN(Cc2cnc(C)s2)CC1	i	79	nt	nt	i
Cn1c(N)c(C(=O)COC(=O)c2ccc(Cl)c(S(=O)(=O)N3CCCCC3)c2)c(=O)n(C)c1=O	i	88	i	i	i
Cc1cc(CNCc2c(C(=O)N3CCCCCCC3)nc3ccc(Cl)cn23)nn1C	i	i	nt	nt	i
COc1ccc(C2=Nn3c(nnc3-c3ccc(OC)cc3)SC2)cc1	i	60.9	i	i	i
C=CCOc1c(CCC)cc(CCC)cc1C(N)=O	nt	nt	nt	nt	i
COc1cc(NC(=O)NCCN2CCN(c3ccc(Cl)cc3)CC2)ccc1C	i	i	i	i	i
O=C(c1cc2cc([N+](=O)[O-])ccc2oc1=O)N1CCN(c2ncccn2)CC1	+	i	i	i	i
O=C(Cc1cccs1)N/N=C\c1ccc([N+](=O)[O-])s1	i	100	nt	nt	i
Cc1ccc(NC(=O)CSc2ccc(-c3cccnc3)nn2)cc1Cl	i	i	nt	nt	i
O=C(O)c1ccc(/C=N/NC(=O)c2ccc(Cl)cc2)cc1	nt	nt	nt	nt	i
O=C(Nc1cccc(C(F)(F)F)c1)c1ccccc1NC(=O)C1CCCCC1	i	57.4	i	i	i
Cc1cccc2cc3c(N)c(C(=O)Nc4ccc(N5CCOCC5)cc4)sc3nc12	i	i	i	i	i
C=CCc1cc(C=O)cc(OC)c1OCc1c(Cl)cccc1Cl	i	79	i	i	i
CN1CCN(c2ccc(-c3ccc4ccccc4n3)cc2)CC1	+	92.1	nt	nt	i
Cc1cccc(C)c1NC(=O)CN1C(=O)NC(C)(CCc2ccccc2)C1=O (stereo not given)	i	i	nt	nt	i
Cc1ccc2c(CN3CCN(Cc4ccc5c(c4)OCO5)CC3)cc(=O)oc2c1C	i	73	i	i	i
Cc1ccc(C(=O)OCC(=O)c2c[nH]c3ccccc23)cc1	i	i	i	i	i
SMILES	Autophagy mod	Lmaj promast	HCT116 PTEN-null	HCT116 bCat-KO	Dynein transport
Cc1ccc(N2CCN(C(=O)c3cc(C(=O)c4ccccc4C)c[nH]3)CC2)c(C)c1	i	i	nt	nt	i
CN(C)C(=O)NC(O)C(Cl)Cl (stereo not given)	i	i	i	i	i
COc1ccc2oc(C(=O)OCC(=O)NCCN3C(=O)CSC3=O)c(C)c2c1	i	i	i	i	i
O=S(=O)(Cc1ccccc1)N1CCCC1	i	i	i	i	i
O=C(NNC(=O)C(c1ccccc1)c1ccccc1)c1ccccn1	i	99	i	4.8	i
COc1cccc(-c2nnc(NC(=O)c3cccc(F)c3)o2)c1	nt	nt	nt	nt	i
COc1ccc(CCN2C(=O)CC(N3CCOCC3)C2=O)cc1 (stereo not given)	i	i	i	i	i
C=CCSc1nc2ccccc2n1C(=O)/C=C/c1ccc(OC)c(OC)c1	i	71	1.8	1.8	-5.1
CC(C)(CN1CCCCC1)NS(=O)(=O)c1ccc(Cl)cc1	i	90	i	i	i
O=C(O)CC1=C(c2ccc(F)cc2)CCC1=O	i	i	i	i	i
Cc1ccc(C)c2[nH]c(=O)c(C(c3nnnn3Cc3ccccc3)N3CCc4ccccc4C3)cc12 (stereo not given)	i	73.4	i	i	i
CCc1cc[n+](-c2nc3ccccc3nc2[N-]S(=O)(=O)c2ccc(Br)s2)cc1	+	i	i	i	i
CCN(CC)S(=O)(=O)c1ccc(C)c(NC(=O)CNCCN(C(C)C)C(C)C)c1	i	i	nt	nt	i
COc1cccc(N=Nc2c(N)[nH]n3c(=O)cc(-c4ccccc4)nc23)c1	i	92.5	i	3.1	i
c1ccc2cc(CN3CCOCC3)ccc2c1	i	54	i	i	i
CCC(C)NCCOCCOc1ccc(Br)cc1 (stereo not given)	i	89	nt	nt	i
Clc1ccc(-c2nc3ccccn3c2CN2CCCCC2)cc1	i	77	nt	nt	i
CC1(C)CC(N2CCCCC2)=CC(=[N+]2CCCCC2)C1	i	100	nt	nt	i
CCOC(=O)C(C)N1C(=O)S/C(=C/c2ccc3c(c2)n(C)c(=O)n3C)C1=O (stereo not given)	i	67	nt	nt	i
CCOc1ccc(NC(=S)N(CCOC)C(C)c2cccnc2)cc1 (stereo not given)	i	73	nt	nt	i
Cc1nn(-c2ccccc2)c(C)c1/C=N/NC(=O)c1cc(-c2ccccc2)n[nH]1	i	88	i	i	i
C=CCNC(=O)c1onc(CSc2ccc(F)cc2)c1C(=O)NCCOC	i	i	i	i	i
Cc1ccc(SCC(=O)Nc2cccc(NC(=O)c3ccco3)c2)cc1	i	77	i	i	i
Cn1c(=O)n(C)c2cc(NC(=O)CSc3nnc(-c4ccccc4O)n3-c3ccccc3)ccc21	i	60.2	i	i	i
O=C(O/N=C1\CCS(=O)(=O)c2sccc21)C1CC1	i	i	nt	nt	i
SMILES	Autophagy mod	Lmaj promast	HCT116 PTEN-null	HCT116 bCat-KO	Dynein transport
CCOC(=O)c1c(C)[nH]c(C(=O)COC(=O)/C=C/c2ccc3c(c2)OCO3)c1C	i	i	i	i	i
COC(=O)c1nc2ccccn2c1F	i	i	nt	nt	i
COc1ccc(CCn2c(Br)nc3c2c(=O)[nH]c(=O)n3C)cc1	i	91.5	i	i	i
COc1ccc(OC)c(NC(=O)C2CCN(S(=O)(=O)c3c(C)noc3C)CC2)c1	i	i	i	i	i
O=[N+]([O-])c1cccc(/C=N/n2cnnc2)c1O	i	68.0	i	i	i
CCN(CC)CC#CCOC(c1ccccc1)c1ccccc1	i	98	nt	nt	i
